The values below come from ChEMBL document CHEMBL3271988, “Nitrogen analogues of 1,4-benzoquinones. Activities against the ascitic sarcoma 180 of mice” (J Med Chem, 1978).

For series [1], the system named is Sarcoma-180. Description: Antitumor activity against mouse Sarcoma 180 cells allografted in Swiss mouse assessed as survival at 20 mg/kg, ip three doses were given at 24 hrs interval starting 24 hrs after allograft injection measured after 5 days. The format is functional, organism-based. Also noted: dose 20 mg/kg. Summed up:
(§1)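 Swiss mice were injected ip with 10^6 ascitic sarcoma 180 cells. Three daily ip doses followed, the first 24 h after cell injection. The read-out was the number of mice surviving at 5 days, out of 6 treated.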

Series [2] in a line: Acute toxicity in single ip dosed Swiss mouse assessed as death up to 5 days. The series is classed as organism-based. To be noted: in vivo. In short, it runs like this:
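Male Swiss mice given one ip dose. LD50 taken as the single dose killing 50% of animals within 5 days.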

Series [3] can be described thus: Redox potential of the compound in alcohol-water solution. Conditions: buffer.
Series [4] relates to Sarcoma-180. Description: Antitumor activity against mouse Sarcoma 180 cells allografted in Swiss mouse assessed as weight gain at 20 mg/kg, ip three doses were given at 24 hrs interval starting 24 hrs after allograft injection measured after 3 days relative to control. The series is classed as functional. Conditions: route intraperitoneal. Summed up:
(§2)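 Ascitic sarcoma 180 model in Swiss mice: 10^6 cells ip, then three ip doses at 24-h intervals beginning 24 h later. Mice were weighed 1 day after cell injection and again 3 days later (24 h after the third dose). Percent weight gain of treated mice was compared with saline-treated controls on the same schedule.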

Series [5] concerns Sarcoma-180. Description: Antitumor activity against mouse Sarcoma 180 cells allografted in Swiss mouse assessed as cure at 20 mg/kg, ip three doses were given at 24 hrs interval starting 24 hrs after allograft injection measured after 60 days. The series is classed as functional, organism-based. Also noted: dose 20 mg/kg. Summed up:
(§3)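 Swiss mice given 10^6 ascitic sarcoma 180 cells ip. Starting 24 h later, three ip doses were given 24 h apart. Controls got isotonic salt solution on the same schedule. A cure was a mouse alive with no evidence of cancer cells 60 days after cell injection, reported per 6 mice.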

The test system of series [6] is Sarcoma-180. Briefly: Antitumor activity against mouse Sarcoma 180 cells allografted in Swiss mouse assessed as survival time at 20 mg/kg, ip three doses were given at 24 hrs interval starting 24 hrs after allograft injection relative to control. The series is classed as functional. To be noted: route intraperitoneal. Summed up:
(§4)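 Swiss mice inoculated ip with 10^6 ascitic sarcoma 180 cells. Compound given ip daily ×3 at 24-h intervals, starting 24 h after inoculation. Controls received isotonic saline on the same schedule; 6 mice per group. Mice alive at 60 days counted as 60 days in mean survival (±SD).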

For series [7], the system named is Sarcoma-180. Briefly: Antitumor activity against mouse Sarcoma 180 cells allografted in Swiss mouse at 20 mg/kg, ip three doses were given at 24 hrs interval starting 24 hrs after allograft injection relative to control. The format is functional. To be noted: route intraperitoneal. In short, it runs like this: (§5)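 Swiss mice received 10^6 ascitic sarcoma 180 cells ip, then three ip doses 24 h apart starting at 24 h. Controls got isotonic salt solution on the same schedule. T/C% is mean survival time of treated over controls (6 mice per group).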

A short description of series [8]: Half life of the compound in water at pH 7 at 25 degC by spectrophotometry. The format is physicochemical. In short, it runs like this: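 Compound dissolved in absolute ethanol, then diluted into 0.01 M Tris buffer brought to pH 7 with HCl, 25 °C. Absorbance at λmax followed over hours or days; log absorbance vs time fitted by least squares, rate constant and half-time taken from the slope.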

The test system of series [9] is Sarcoma-180. Briefly: Antitumor activity against mouse Sarcoma 180 cells allografted in Swiss mouse assessed as survival at 10 mg/kg, ip three doses were given at 24 hrs interval starting 24 hrs after allograft injection measured after 5 days. Also noted: dose 10 mg/kg. The series is classed as functional, organism-based. In short, it runs like this:
as §1

Series [10] has as its system Sarcoma-180. Briefly: Antitumor activity against mouse Sarcoma 180 cells allografted in Swiss mouse at 10 mg/kg, ip three doses were given at 24 hrs interval starting 24 hrs after allograft injection relative to control. The series is classed as functional. Conditions: route intraperitoneal. Summed up: as §5
In series [11] the test system is Sarcoma-180. Briefly: Antitumor activity against mouse Sarcoma 180 cells allografted in Swiss mouse assessed as cure at 10 mg/kg, ip three doses were given at 24 hrs interval starting 24 hrs after allograft injection measured after 60 days. The format is functional, organism-based. Also noted: dose 10 mg/kg. In short, it runs like this: as §3
Series [12] concerns Sarcoma-180. Briefly: Antitumor activity against mouse Sarcoma 180 cells allografted in Swiss mouse assessed as survival time at 10 mg/kg, ip three doses were given at 24 hrs interval starting 24 hrs after allograft injection relative to control. The series is classed as functional. Conditions: route intraperitoneal. In short, it runs like this:
as §4

The subject of series [13] is Sarcoma-180. Description: Antitumor activity against mouse Sarcoma 180 cells allografted in Swiss mouse assessed as weight gain at 10 mg/kg, ip three doses were given at 24 hrs interval starting 24 hrs after allograft injection measured after 3 days relative to control. The series is classed as functional. To be noted: route intraperitoneal. In short, it runs like this: as §2

The test system of series [14] is Sarcoma-180. Briefly: Antitumor activity against mouse Sarcoma 180 cells allografted in Swiss mouse assessed as cure at 15 mg/kg, ip three doses were given at 24 hrs interval starting 24 hrs after allograft injection measured after 60 days. The format is functional, organism-based. Also noted: dose 15 mg/kg. Summed up: as §3
Series [15] has as its system Sarcoma-180. Briefly: Antitumor activity against mouse Sarcoma 180 cells allografted in Swiss mouse at 15 mg/kg, ip three doses were given at 24 hrs interval starting 24 hrs after allograft injection relative to control. The series is classed as functional. To be noted: route intraperitoneal. In short, it runs like this: as §5
For series [16], the system named is Sarcoma-180. Briefly: Antitumor activity against mouse Sarcoma 180 cells allografted in Swiss mouse assessed as weight gain at 15 mg/kg, ip three doses were given at 24 hrs interval starting 24 hrs after allograft injection measured after 3 days relative to control. Conditions: route intraperitoneal. The format is functional. Summed up: as §2
Series [17] has as its system Sarcoma-180. Description: Antitumor activity against mouse Sarcoma 180 cells allografted in Swiss mouse assessed as survival time at 15 mg/kg, ip three doses were given at 24 hrs interval starting 24 hrs after allograft injection relative to control. The format is functional. Conditions: route intraperitoneal. Summed up: as §4
The test system of series [18] is Sarcoma-180. Description: Antitumor activity against mouse Sarcoma 180 cells allografted in Swiss mouse assessed as survival at 15 mg/kg, ip three doses were given at 24 hrs interval starting 24 hrs after allograft injection measured after 5 days. Also noted: dose 15 mg/kg. The format is functional, organism-based. Summed up:
as §1

Series [19] deals with Sarcoma-180. Description: Antitumor activity against mouse Sarcoma 180 cells allografted in Swiss mouse assessed as cure at 150 mg/kg, ip three doses were given at 24 hrs interval starting 24 hrs after allograft injection measured after 60 days. The series is classed as functional, organism-based. Also noted: dose 150 mg/kg. Summed up:
as §3

Series [20] relates to Sarcoma-180. Description: Antitumor activity against mouse Sarcoma 180 cells allografted in Swiss mouse assessed as weight gain at 150 mg/kg, ip three doses were given at 24 hrs interval starting 24 hrs after allograft injection measured after 3 days relative to control. The format is functional. Conditions: route intraperitoneal. In short, it runs like this: as §2
Series [21] relates to Sarcoma-180. Briefly: Antitumor activity against mouse Sarcoma 180 cells allografted in Swiss mouse at 150 mg/kg, ip three doses were given at 24 hrs interval starting 24 hrs after allograft injection relative to control. The format is functional. Conditions: route intraperitoneal. In short, it runs like this: as §5
Series [22] deals with Sarcoma-180. Briefly: Antitumor activity against mouse Sarcoma 180 cells allografted in Swiss mouse assessed as survival at 150 mg/kg, ip three doses were given at 24 hrs interval starting 24 hrs after allograft injection measured after 5 days. Also noted: dose 150 mg/kg. The series is classed as functional, organism-based. In short, it runs like this: as §1
In series [23] the test system is Sarcoma-180. Description: Antitumor activity against mouse Sarcoma 180 cells allografted in Swiss mouse assessed as survival time at 150 mg/kg, ip three doses were given at 24 hrs interval starting 24 hrs after allograft injection relative to control. To be noted: route intraperitoneal. The series is classed as functional. Summed up: as §4
Series [24] deals with Sarcoma-180. Briefly: Antitumor activity against mouse Sarcoma 180 cells allografted in Swiss mouse assessed as survival time at 3 mg/kg, ip three doses were given at 24 hrs interval starting 24 hrs after allograft injection relative to control. The series is classed as functional. To be noted: route intraperitoneal. In short, it runs like this: as §4
Series [25] has as its system Sarcoma-180. Briefly: Antitumor activity against mouse Sarcoma 180 cells allografted in Swiss mouse assessed as survival at 3 mg/kg, ip three doses were given at 24 hrs interval starting 24 hrs after allograft injection measured after 5 days. The series is classed as functional, organism-based. Also noted: dose 3 mg/kg. In short, it runs like this: as §1
The test system of series [26] is Sarcoma-180. Briefly: Antitumor activity against mouse Sarcoma 180 cells allografted in Swiss mouse assessed as weight gain at 3 mg/kg, ip three doses were given at 24 hrs interval starting 24 hrs after allograft injection measured after 3 days relative to control. The format is functional. Conditions: route intraperitoneal. In short, it runs like this:
as §2

For series [27], the system named is Sarcoma-180. Description: Antitumor activity against mouse Sarcoma 180 cells allografted in Swiss mouse at 3 mg/kg, ip three doses were given at 24 hrs interval starting 24 hrs after allograft injection relative to control. The series is classed as functional. Conditions: route intraperitoneal. In short, it runs like this: as §5
For series [28], the system named is Sarcoma-180. Description: Antitumor activity against mouse Sarcoma 180 cells allografted in Swiss mouse assessed as cure at 6 mg/kg, ip three doses were given at 24 hrs interval starting 24 hrs after allograft injection measured after 60 days. The format is functional, organism-based. Also noted: dose 6 mg/kg. In short, it runs like this: as §3
For series [29], the system named is Sarcoma-180. Briefly: Antitumor activity against mouse Sarcoma 180 cells allografted in Swiss mouse assessed as survival time at 6 mg/kg, ip three doses were given at 24 hrs interval starting 24 hrs after allograft injection relative to control. The series is classed as functional. Conditions: route intraperitoneal. Summed up: as §4
The subject of series [30] is Sarcoma-180. Briefly: Antitumor activity against mouse Sarcoma 180 cells allografted in Swiss mouse assessed as survival at 6 mg/kg, ip three doses were given at 24 hrs interval starting 24 hrs after allograft injection measured after 5 days. The series is classed as functional, organism-based. Also noted: dose 6 mg/kg. In short, it runs like this:
as §1

Series [31] deals with Sarcoma-180. Description: Antitumor activity against mouse Sarcoma 180 cells allografted in Swiss mouse at 6 mg/kg, ip three doses were given at 24 hrs interval starting 24 hrs after allograft injection relative to control. The series is classed as functional. To be noted: route intraperitoneal. Summed up:
as §5

Series [32] deals with Sarcoma-180. Description: Antitumor activity against mouse Sarcoma 180 cells allografted in Swiss mouse assessed as weight gain at 6 mg/kg, ip three doses were given at 24 hrs interval starting 24 hrs after allograft injection measured after 3 days relative to control. The format is functional. Conditions: route intraperitoneal. Summed up:
as §2

The source made the active and inactive calls. No cut-off for these calls is given here.

A word on the LD50: it is the dose expected to kill half of the subjects tested. What is called T/C is the ratio of treated to control. In general, half-life refers to how long it takes for the measured level to halve. A higher half-life goes with slow decline.

As for `CC(=O)Oc1ccc(N=C2C=CC(=O)C=C2)cc1`, the outcome in [1] was Active. Moreover, the LD50 at 120 h in series [2] is 90 mg/kg. Also, the Redox potential in series [3] is on record as 0.633 V. Moreover, the Activity in [4] is -1.5%. For the same compound, the result in series [5] was inactive. For the same compound, the Survival in series [6] was 19.2 days. In [7], this compound displayed a T/C of 130%.
Regarding `O=C1C(Cl)=CC(=NCl)C=C1Cl`, in series [2], the 50% lethal dose (LD50) at 120 h is 20 mg/kg. Further, the Redox potential in [3] turned out to be 0.659 V. The compound also had a half-life in [8] of 1.67 days. Further, in series [9], the outcome was Active. Besides, the T/C in series [10] worked out at 220%. In series [11], the outcome was inactive. Besides, in series [12], the Survival amounted to 25.3 days. For the same compound, the Activity in series [13] was -14.2%.
`O=C1C=CC(=NBr)C=C1`: the LD50 at 120 h in [2] came out at 40 mg/kg. Besides, the outcome in [14] was inactive. The Redox potential in [3] came out at 0.518 V. Besides, the T/C in series [15] is 145%. In addition, the Activity in series [16] was -3.8%. In addition, the Survival in [17] was determined as 15.5 days. In series [18], the result was Active.
Consider `O=C1C=C/C(=N/O)C(Br)=C1`, for which the outcome in series [19] was inactive. Moreover, the Activity in series [20] is 6.4%. The same compound had a T/C in [21] of 158%. The LD50 at 120 h in series [2] stood at 1090 mg/kg. The same compound registered a Redox potential in series [3] of 0.532 V. Moreover, the result in series [22] was Active. Moreover, in [23], the Survival worked out at 18.2 days.
As for `CC(=O)NC1=C/C(=N\c2ccc(N(C)C)cc2)C=CC1=O`, the Survival in [24] came to 26.8 days. In series [25], the result was Active. Also, in series [26], the Activity is reported as 4.3%. For the same compound, in series [2], the LD50 at 120 h worked out at 70 mg/kg. The Redox potential in [3] is recorded as 0.58 V. The T/C in series [27] is listed as 194%.
As for `CC1=C/C(=N\c2ccc(N(C)C)cc2)C=CC1=O`, the outcome in series [28] was inactive. In addition, the Survival in series [29] came to 18 days. In addition, the LD50 at 120 h in series [2] was 27 mg/kg. This compound also displayed a Redox potential in series [3] of 0.604 V. This compound also showed a half-life in series [8] of 83.8 days. Also, the outcome in series [30] was Active. The same compound showed a T/C in [31] of 127%. Also, the Activity in series [32] was -0.6%.
